Columns and labels:
Rattus norvegicus [1] = assay: In vivo gastric antisecretory activity in acute fistula rats; type: functional, Stomach; parameters: concentration or dose not given beside the values
Procedure, shortened: (§1)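 Male Donryu or Wistar rats, 170-310 g, fasted 24 h. Under urethane anesthesia the pylorus was ligated (acute fistula). Compound, suspended in 1% gum arabic, given intraduodenally after the second gastric juice collection, usually at 10 mg/kg. Acid output compared with vehicle mean. Percent inhibition given as mean ± SE, 2-5 animals per group.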

Rattus norvegicus [2] = assay: Gastric antisecretory activity in rat (in vivo); type: functional; procedure, shortened: as §1
Rattus norvegicus [3] = assay: In vivo gastric mucosal protective activity against gastric mucosal lesions induced by 0.6 N HCl in rats.; type: functional, Gastric mucosa; parameters: concentration or dose not given beside the values
Procedure, shortened: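 Male Donryu or Wistar rats, 150-230 g, deprived of food and water 24 h. Compound given orally (25 mg/kg) 1.5 h before 1 mL 0.6 N HCl po. Killed 1 h after HCl. Stomach fixed with 0.5% formalin, and glandular lesion lengths measured. Percent inhibition compared with vehicle, mean ± SE, 5-10 animals.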

Histamine H2 receptor [4] = biological target: T1, Histamine H2 receptor (Cavia porcellus, UniProt P47747); assay: In vitro inhibitory activity against histamine H2-receptor in isolated Guinea pig right atria.; conditions: read-out: pA2 (converted)
T1 sequence (P47747 whole entry): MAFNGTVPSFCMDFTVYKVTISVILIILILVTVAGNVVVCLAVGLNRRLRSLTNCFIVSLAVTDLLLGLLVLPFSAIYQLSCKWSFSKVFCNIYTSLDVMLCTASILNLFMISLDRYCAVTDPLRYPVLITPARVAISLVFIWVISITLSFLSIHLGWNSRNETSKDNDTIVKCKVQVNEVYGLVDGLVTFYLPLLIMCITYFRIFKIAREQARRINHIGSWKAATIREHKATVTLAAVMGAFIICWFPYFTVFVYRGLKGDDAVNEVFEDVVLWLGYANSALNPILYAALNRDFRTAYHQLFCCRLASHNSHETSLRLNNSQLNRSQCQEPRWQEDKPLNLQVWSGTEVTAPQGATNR

Rattus norvegicus [5] = assay: In Vivo gastric Mucosal protective activity against gastric mucosal lesions induced by 0.6 N HCl in rats. (200 mg/kg, po); type: functional
Procedure, shortened: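 Oral dosing at 200 mg/kg, 1.5 h before 1 mL of 0.6 N HCl, in male Donryu or Wistar rats (150-230 g) deprived of food and water 24 h. Killed 1 h later. Stomach formalin-fixed and glandular lesion length scored against vehicle. Percent inhibition given as mean ± SE.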

Histamine H2 receptor [6] = biological target: T1, Histamine H2 receptor; assay: Compound was evaluated in vitro inhibitory activity against histamine H2 receptor in isolated Guinea pig right atria.; conditions: read-out: pA2 (converted)
Rattus norvegicus [7] = assay: In vivo gastric antisecretory activity in acute fistula rats.; type: functional, Stomach; procedure, shortened: as §1

Kb (Histamine H2 receptor [4]) [nM] | Kb (Histamine H2 receptor [6]) [nM] | Molecule | Inhibition (Rattus norvegicus [1]) [%] | AS activity class (Rattus norvegicus [2]) | Inhibition (Rattus norvegicus [3]) [%] | inhibition (Rattus norvegicus [5]; Gastric mucosa) [%] | Inhibition (Rattus norvegicus [7]) [%] | Inhibition (Rattus norvegicus [5]) [%]
1700 | – | O=C(NCCCOc1cccc(CN2CCCCC2)c1)Nc1ccc(C(F)(F)F)cc1 | 3.8 | 1 | 51 | – | – | –
43.7 | – | CC(C)NC(=O)NCCCOc1cccc(CN2CCCCC2)c1 | 71.3 | 3 | 72.9 | – | – | –
4370 | – | COc1ccc(N/C(S)=N/CCCOc2cccc(CN3CCCCC3)c2)cc1 | -5.5 | – | 51.6 | – | – | –
43.7 | – | O=C(NCCCOc1cccc(CN2CCCCC2)c1)NC1CCCCC1 | 77.9 | 3 | 39.3 | – | – | –
2090 | – | CC(C)(C)NC(=O)NCCCOc1cccc(CN2CCCCC2)c1 | -56 | 1 | 28.5 | – | – | –
631 | – | O=C(NCCCOc1cccc(CN2CCCCC2)c1)Nc1ccc(Cl)cc1 | 28.2 | 1 | 33.9 | – | – | –
347 | – | O=C(NCCCOc1cccc(CN2CCCCC2)c1)NCc1ccccc1 | 54.2 | 2 | 61 | – | – | –
631 | – | Cc1ccc(NC(=O)NCCCOc2cccc(CN3CCCCC3)c2)cc1 | -45.5 | 1 | 40.1 | – | – | –
155 | – | CNC(=O)NCCCOc1cccc(CN2CCCCC2)c1 | 93.3 | 3 | 64.7 | – | – | –
170 | – | CC(C)CNC(=O)NCCCOc1cccc(CN2CCCCC2)c1 | 40.3 | 2 | 43.3 | – | – | –
95.5 | – | CCC(C)NC(=O)NCCCOc1cccc(CN2CCCCC2)c1 (stereo unspecified) | 55.1 | 2 | 17.7 | – | – | –
288 | – | O=C(NCCCOc1cccc(CN2CCCCC2)c1)Nc1ccc2c(c1)OCO2 | 48.9 | 2 | 47.1 | – | – | –
– | – | TEPRENONE | – | – | – | 42.7 | – | –
– | 155 | Nc1cccc(NC(=O)NCCCOc2cccc(CN3CCCCC3)c2)c1 | – | 3 | 47.2 | – | 95 | –
81.3 | – | CCCCNC(=O)NCCCOc1cccc(CN2CCCCC2)c1 | 83 | 3 | 67.5 | – | – | –
631 | – | COc1ccc(NC(=O)NCCCOc2cccc(CN3CCCCC3)c2)cc1 | 73.5 | 3 | 40.9 | – | – | –
– | – | CN/C(=N\CCSCc1nc[nH]c1C)NC#N [CIMETIDINE] | – | – | – | – | – | -42.2

Kb (Histamine H2 receptor [4]) [nM] | Kb (Histamine H2 receptor [6]) [nM] | Molecule | Inhibition (Rattus norvegicus [1]) [%] | AS activity class (Rattus norvegicus [2]) | Inhibition (Rattus norvegicus [3]) [%] | inhibition (Rattus norvegicus [5]; Gastric mucosa) [%] | Inhibition (Rattus norvegicus [7]) [%] | Inhibition (Rattus norvegicus [5]) [%]
85.1 | – | O=C(NCCF)NCCCOc1cccc(CN2CCCCC2)c1 | 98.7 | 3 | 36 | – | – | –
316 | – | O=C(NCCCOc1cccc(CN2CCCCC2)c1)Nc1cccc(Cl)c1 | -44.9 | 1 | 43.3 | – | – | –
– | 178 | O=C(NCCCOc1cccc(CN2CCCCC2)c1)Nc1ccc([N+](=O)[O-])cc1 | – | 1 | 23.4 | – | 9 | –
40.7 | – | CCNC(=O)NCCCOc1cccc(CN2CCCCC2)c1 [DALCOTIDINE] | 71.8 | 3 | 77.9 | – | – | –
97.7 | – | CCCNC(=O)NCCCOc1cccc(CN2CCCCC2)c1 | 96.6 | 3 | 73.5 | – | – | –
269 | – | O=C(NCCCOc1cccc(CN2CCCCC2)c1)Nc1cccc([N+](=O)[O-])c1 | -23.9 | 1 | 40.9 | – | – | –
776 | – | COc1ccccc1NC(=O)NCCCOc1cccc(CN2CCCCC2)c1 | -57.4 | 1 | 31.7 | – | – | –
2240 | – | COc1ccc(NC(=O)NCCCOc2cccc(CN3CCCCC3)c2)c(OC)c1 | 13.1 | 1 | 55.7 | – | – | –
158 | – | COc1ccc(OC)c(NC(=O)NCCCOc2cccc(CN3CCCCC3)c2)c1 | -30.8 | 1 | 34.7 | – | – | –
– | 64.6 | CNC(=C[N+](=O)[O-])NCCSCc1ccc(CN(C)C)o1 [RANITIDINE] | – | – | – | – | – | -16.8
200 | – | COc1cccc(NC(=O)NCCCOc2cccc(CN3CCCCC3)c2)c1 | 53.2 | 2 | 48.2 | – | – | –
126 | – | O=C(NCCCOc1cccc(CN2CCCCC2)c1)Nc1ccccc1 | 12.6 | 1 | 44.3 | – | – | –
813 | – | O=C(NCCCOc1cccc(CN2CCCCC2)c1)Nc1cccc(C(F)(F)F)c1 | 7.8 | 1 | -4.9 | – | – | –
47.9 | – | O=C(NCCCOc1cccc(CN2CCCCC2)c1)NC1CC1 | 87.5 | 3 | 49.4 | – | – | –
490 | – | CCOc1ccc(NC(=O)NCCCOc2cccc(CN3CCCCC3)c2)cc1 | 54.1 | 2 | 32.7 | – | – | –
100 | – | NC(N)=Nc1nc(CSCC/C(N)=N/S(N)(=O)=O)cs1 [FAMOTIDINE] | – | – | – | – | – | 7.9

Source: ChEMBL document CHEMBL1125466, “Synthesis and antiulcer activity of N-substituted N'-[3-[3-(piperidinomethyl)phenoxy]propyl]ureas: histamine H2-receptor antagonists with a potent mucosal protective activity” (J Med Chem, 1992)
